pIC50: −log10 of the molar value.
Key:
[1] = target: GABA-A receptor; anion channel; test: Displacement of [3H]GABA from Gamma-aminobutyric acid A receptor ofrat brain membranes; parameters: species or system Rattus norvegicus
Summary of the method: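 Male Wistar rat whole-brain synaptic membranes, frozen at -20 °C for at least 18 h, Triton X-100 (0.05%) treated at 37 °C for 30 min. Filtration, scintillation counting. Nonspecific binding with 100 μM muscimol. IC50 by log-probit analysis; means of two triplicate experiments.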

[2] = target: GABA B receptor (Rattus norvegicus, UniProt O88871+Q9Z0U4); test: Displacement of [3H]baclofen from Gamma-aminobutyric acid type B receptor of rat brain membranes; assay type: cell membranes, Membrane
Sequence of GABA B receptor (Q9Z0U4 whole entry): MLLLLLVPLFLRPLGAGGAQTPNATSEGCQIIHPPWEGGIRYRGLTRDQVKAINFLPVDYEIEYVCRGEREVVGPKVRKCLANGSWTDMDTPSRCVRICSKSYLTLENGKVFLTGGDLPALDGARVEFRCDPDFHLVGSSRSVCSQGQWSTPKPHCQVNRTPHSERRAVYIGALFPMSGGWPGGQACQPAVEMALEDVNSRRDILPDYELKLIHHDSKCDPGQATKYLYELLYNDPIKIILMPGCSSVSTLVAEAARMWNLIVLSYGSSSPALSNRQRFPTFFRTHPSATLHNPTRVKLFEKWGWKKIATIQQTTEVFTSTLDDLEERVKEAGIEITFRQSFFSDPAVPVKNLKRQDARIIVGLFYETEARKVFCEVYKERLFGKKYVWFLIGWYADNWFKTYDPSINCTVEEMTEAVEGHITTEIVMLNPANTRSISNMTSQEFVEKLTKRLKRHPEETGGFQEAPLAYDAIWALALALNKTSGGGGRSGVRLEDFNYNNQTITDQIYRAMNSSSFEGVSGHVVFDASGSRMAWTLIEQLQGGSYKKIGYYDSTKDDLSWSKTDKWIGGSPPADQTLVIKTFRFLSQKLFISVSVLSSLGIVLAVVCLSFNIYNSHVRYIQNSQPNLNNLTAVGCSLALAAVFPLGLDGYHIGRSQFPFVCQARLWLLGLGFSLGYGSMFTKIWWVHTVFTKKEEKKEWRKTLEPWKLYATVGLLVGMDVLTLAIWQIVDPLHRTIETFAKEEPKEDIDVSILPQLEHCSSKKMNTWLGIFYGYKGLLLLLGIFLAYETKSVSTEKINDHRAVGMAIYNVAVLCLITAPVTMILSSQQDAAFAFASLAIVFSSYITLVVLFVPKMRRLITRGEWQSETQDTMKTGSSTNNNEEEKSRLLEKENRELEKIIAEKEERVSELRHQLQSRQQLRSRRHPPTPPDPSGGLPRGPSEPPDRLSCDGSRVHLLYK
Sequence of GABA B receptor (O88871 whole entry): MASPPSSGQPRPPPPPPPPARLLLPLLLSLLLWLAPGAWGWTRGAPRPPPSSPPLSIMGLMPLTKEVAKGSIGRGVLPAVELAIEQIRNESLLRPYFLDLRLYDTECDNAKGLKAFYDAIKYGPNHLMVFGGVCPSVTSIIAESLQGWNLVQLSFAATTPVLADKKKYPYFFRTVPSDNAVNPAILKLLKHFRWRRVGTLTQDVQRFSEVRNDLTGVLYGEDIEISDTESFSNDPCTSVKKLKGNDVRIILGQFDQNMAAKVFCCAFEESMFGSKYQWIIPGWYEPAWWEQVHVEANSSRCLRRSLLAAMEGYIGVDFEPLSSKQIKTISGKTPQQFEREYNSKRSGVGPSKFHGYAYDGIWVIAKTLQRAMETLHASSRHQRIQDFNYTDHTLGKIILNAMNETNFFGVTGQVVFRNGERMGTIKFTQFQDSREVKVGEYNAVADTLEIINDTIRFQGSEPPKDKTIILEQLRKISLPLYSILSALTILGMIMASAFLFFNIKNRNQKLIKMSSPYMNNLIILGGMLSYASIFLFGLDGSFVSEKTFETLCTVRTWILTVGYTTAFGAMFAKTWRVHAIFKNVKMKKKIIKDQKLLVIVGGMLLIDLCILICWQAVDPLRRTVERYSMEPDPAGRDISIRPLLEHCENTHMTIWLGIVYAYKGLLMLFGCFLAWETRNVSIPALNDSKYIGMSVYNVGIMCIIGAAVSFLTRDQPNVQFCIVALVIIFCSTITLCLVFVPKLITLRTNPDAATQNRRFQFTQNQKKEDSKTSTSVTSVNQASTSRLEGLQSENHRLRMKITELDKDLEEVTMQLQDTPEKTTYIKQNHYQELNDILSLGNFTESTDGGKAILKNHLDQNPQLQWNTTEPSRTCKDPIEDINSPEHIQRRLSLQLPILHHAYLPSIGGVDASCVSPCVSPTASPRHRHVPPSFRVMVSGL
Summary of the method: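 Rat whole-brain synaptic membranes were water-washed and frozen at -20 °C for at least 18 h. They were then washed repeatedly in 50 mM Tris-HCl pH 7.4 with 2.5 mM CaCl2 at 20 °C. The assay was stopped by centrifugation and read by scintillation counting. IC50 values are means of two experiments.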

| SMILES | pIC50 [1] | pIC50 [2] |
| --- | --- | --- |
| CC(C)Oc1ccc(C(CN)CC(=O)O)cc1 (centres undefined) | < 4.00 | – |
| NCC(CC(=O)O)C1Cc2ccccc2O1 (centres undefined) | < 4.00 | < 4.00 |
| COc1ccc2oc(C(CN)CC(=O)O)cc2c1 (centres undefined) | < 4.00 | 5.25 |
| NCC(CC(=O)O)c1ccc(OCc2ccc(Cl)s2)cc1 (centres undefined) | < 4.00 | – |
| COc1ccc2c(c1)CC(C(CN)CC(=O)O)O2 (centres undefined) | < 4.00 | < 4.00 |
| NCC(CC(=O)O)c1ccc(O)cc1 (centres undefined) | < 4.00 | < 4.00 |
| NCC(CC(=O)O)c1cc2ccccc2o1 (centres undefined) | < 4.00 | 4.74 |
| NCC(CC(=O)O)c1ccc(OCc2ccccc2)cc1 (centres undefined) | < 4.00 | < 4.00 |
| NCC(CC(=O)O)c1ccc(OCc2ccc(F)cc2)cc1 (centres undefined) | < 4.00 | < 4.00 |
| Cn1c(=O)oc2cc(C(CN)CC(=O)O)ccc21 (centres undefined) | < 4.00 | < 4.00 |
| NCc1cc(=O)[nH]o1 [MUSCIMOL] | 8.00 | – |

Reference: ChEMBL document CHEMBL1123925 (J Med Chem, 1987)
